From ChEMBL document CHEMBL5365533, “DNA major versus minor groove occupancy of monomeric and dimeric crystal violet derivatives. Toward structural correlations” (Bioorg Med Chem, 2023) come the findings set out here.

Assay [1] has as its system Calf thymus DNA. As to the kind of experiment: Binding affinity to calf thymus DNA in Tris-HCl buffer at pH 7.0 assessed as differential groove occupancy at 100 uM by ITC analysis. Type of assay: nucleic-acid assay. As to conditions: Bos taurus. In a few lines:
(§1)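 ITC of CT DNA (100 μM/bp in cell) titrated with ligand (100 μM in syringe), 10 mM Tris-HCl pH 7.0; 25 injections of 10 μL at 30 °C, or for one ligand 50 injections of 5 μL at 27 °C. Buffer-into-DNA heats subtracted; single-site model gives K, N, ΔH and ΔS.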
On the technique in general: In ITC the heat of successive injections is recorded.

Assay [2] is described as follows: Displacement of Ethidium bromide from NFAT1 (5-GAAAAA-3') hairpin DNA (unknown origin)/EtBr complex assessed as decrease in initial absorbance of DNA by crystal violet staining based analysis.
Assay [3] has as its system Calf thymus DNA. As to the kind of experiment: Binding affinity to calf thymus DNA assessed as bathochromic shift by UV spectroscopic analysis. The format is nucleic-acid assay. Conditions: Bos taurus. In a few lines: (§2)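 UV titration in 10 mM Tris-HCl pH 7.0 with ligand fixed at 5.0 μM and CT DNA:ligand ratios of 0:1, 1:1, 2:1, 5:1, 10:1 and 30:1.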
The subject of assay [4] is Calf thymus DNA. Nature of the assay: Binding affinity to calf thymus DNA in Tris-HCl buffer at pH 5.0 assessed as dye aggregation in the DNA groove at 310nm at 1 mM incubated for 5 mins by UV spectra analysis. Conditions: Bos taurus. The format is nucleic-acid assay. In a few lines:
(§3)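 CT DNA (80 μM/bp) in 10 mM Tris-HCl pH 5.0 received small aliquots of ligand from a 1 mM stock; incubated 5 min at 20 °C. CD (average of three scans) and UV spectra recorded 215–350 nm in 0.5 nm increments under identical conditions.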

Assay [5] concerns AT rich DNA. Nature of the assay: Displacement of Ethidium bromide from AT3 (5'-ATATAT-3') hairpin DNA (unknown origin)/EtBr complex assessed as binding constant by crystal violet staining based analysis. Type of assay: nucleic-acid assay.
Assay [6] concerns Calf thymus DNA. Nature of the assay: Binding affinity to calf thymus DNA in Tris-HCl buffer at pH 7.0 assessed as decrease in viscosity incubated for 30 mins by Ostwald viscometer analysis. Type of assay: nucleic-acid assay. Conditions: Bos taurus. In a few lines:
(§4)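 Ostwald viscometer at 23.0 ± 1 °C. CT DNA held at 300 μM/bp in 10 mM Tris-HCl pH 7.0 with ligand or ethidium at 0–26 μM, incubated 30 min before timing flow. (η/η0)^1/3 plotted against [ligand]/[DNA]; three replicates, SD shown.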

Assay [7] relates to Calf thymus DNA. As to the kind of experiment: Binding affinity to calf thymus DNA in Tris-HCl buffer at pH 7.0 assessed as change in enthalpy at 100 uM by isothermal titration […] analysis. The format is nucleic-acid assay. Conditions: Bos taurus. In a few lines: as §1
A short description of assay [8]: Displacement of Ethidium bromide from STAT6 (5'-TCCTAG-3') hairpin DNA (unknown origin)/EtBr complex assessed as binding constant by crystal violet staining based analysis.
Assay [9] can be described thus: Displacement of Ethidium bromide from G6 (5'-GGGGGG-3') hairpin DNA (unknown origin)/EtBr complex assessed as decrease in initial absorbance of DNA by crystal violet staining based analysis.
The subject of assay [10] is Calf thymus DNA. Nature of the assay: Binding affinity to calf thymus DNA assessed as hypochromic shift by UV spectroscopic analysis. Type of assay: nucleic-acid assay. Conditions: Bos taurus. In a few lines: as §2
Assay [11] can be described thus: Displacement of Ethidium bromide from cMyc (5'-CACGTG-3') hairpin DNA (unknown origin)/EtBr complex assessed as binding constant by crystal violet staining based analysis.
Assay [12] in a line: Displacement of Ethidium bromide from DDD (5-CGAATT-3') hairpin DNA (unknown origin)/EtBr complex assessed as decrease in initial absorbance of DNA by crystal violet staining based analysis.
Assay [13] is described as follows: Displacement of Ethidium bromide from STAT6 (5'-TCCTAG-3') hairpin DNA (unknown origin)/EtBr complex assessed as decrease in initial absorbance of DNA by crystal violet staining based analysis.
For assay [14], the system named is Calf thymus DNA. As to the kind of experiment: Binding affinity to calf thymus DNA in Tris-HCl buffer at pH 5.0 assessed as dye aggregation in the DNA groove at 337nm at 1 mM incubated for 5 mins by UV spectra analysis. Type of assay: nucleic-acid assay. Conditions: Bos taurus. Put shortly:
as §3

The test system of assay [15] is Calf thymus DNA. Nature of the assay: Binding affinity to calf thymus DNA in Tris-HCl buffer at pH 7.0 assessed as change in entropy at 100 uM by isothermal titration […] analysis. The format is nucleic-acid assay. As to conditions: Bos taurus. Put shortly: as §1
Assay [16] is described as follows: Binding affinity to DDD (5-CGAATT-3') hairpin DNA (unknown origin) assessed as binding constant by isothermal titration calorimetry.
Assay [17] has as its system AT rich DNA. As to the kind of experiment: Displacement of Ethidium bromide from AT3 (5'-ATATAT-3') hairpin DNA (unknown origin)/EtBr complex assessed as decrease in initial absorbance of DNA by crystal violet staining based analysis. The format is nucleic-acid assay.
For assay [18], the system named is Calf thymus DNA. As to the kind of experiment: Binding affinity to calf thymus DNA assessed as change in melting temperature by UV thermal denaturation assay. The format is nucleic-acid assay. As to conditions: Bos taurus. In a few lines:
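CT DNA in 10 mM Tris-HCl pH 7.0 at a DNA:ligand ratio of 30:1, in 1 cm quartz cuvettes. Absorbance read every 2 °C from 25 to 95 °C, heating at 1 °C/min. Tm taken from first-derivative plots.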

Assay [19] can be described thus: Binding affinity to DDD hairpin DNA (unknown origin) assessed as binding constant at 100 uM by ITC analysis. In a few lines:
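Isothermal titration calorimetry of DDD hairpin (10 μM in cell) titrated with ligand (100 μM in syringe), 10 mM Tris-HCl pH 7.0, 30 °C; 25 injections of 10 μL. Heats of dilution subtracted; single-site binding model fitted; K averaged from triplicate experiments.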

Assay [20] in a line: Displacement of Ethidium bromide from cMyc (5'-CACGTG-3') hairpin DNA (unknown origin)/EtBr complex assessed as decrease in initial absorbance of DNA by crystal violet staining based analysis.
Assay [21] in a line: Displacement of Ethidium bromide from NFAT1 (5-GAAAAA-3') hairpin DNA (unknown origin)/EtBr complex assessed as binding constant by crystal violet staining based analysis.
Assay [22] has as its system DNA. Nature of the assay: Displacement of Ethidium bromide from (AT)5 (5'-GGGATATA-TATATCCC-3') DNA (unknown origin)/EtBr complex assessed as decrease in initial absorbance of DNA by crystal violet staining based analysis. Type of assay: nucleic-acid assay.
The test system of assay [23] is DNA. Nature of the assay: Displacement of Ethidium bromide from A5T5 (5'-GGGAAAAATTTTTCCCCC-3') DNA (unknown origin)/EtBr complex assessed as decrease in initial absorbance of DNA by crystal violet staining based analysis. The format is nucleic-acid assay.
The subject of assay [24] is Calf thymus DNA. Nature of the assay: Binding affinity to calf thymus DNA in Tris-HCl buffer at pH 7.0 assessed as rigidification of DNA from intercalation of drug incubated for 30 mins by Ostwald viscometer analysis. The format is nucleic-acid assay. Conditions: Bos taurus. Put shortly: as §4
The subject of assay [25] is Calf thymus DNA. As to the kind of experiment: Binding affinity to calf thymus DNA in Tris-HCl buffer at pH 7.0 assessed as lengthening of DNA from intercalation of drug incubated for 30 mins by Ostwald viscometer analysis. The format is nucleic-acid assay. Conditions: Bos taurus. In a few lines: as §4
In assay [26] the test system is Calf thymus DNA. As to the kind of experiment: Ratio of Kapp for displacement of ethidium bromide from calf thymus DNA/EtBr complex to Kapp for displacement of ethidium bromide from calf thymus DNA/EtBr in presence of methyl green. The format is nucleic-acid assay. As to conditions: Bos taurus. In a few lines: (§5)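 Fluorescence titration of CT DNA (1.0 μM/bp) plus ethidium (0.5 μM), with or without netropsin or methyl green (0.5 μM each), against increasing ligand in 10 mM Tris-HCl pH 7.0. Excitation 520 nm, emission 590 nm, read after 3 min equilibration. C50 is the concentration giving 50% fluorescence loss; Kapp = 9.5×10^6 M⁻¹ × C_ethidium/C50.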

A short description of assay [27]: Binding affinity to DDD hairpin DNA (unknown origin) in Tris-HCl buffer at pH 5.0 assessed as negative induced CD bands formation at 310nm at 1 mM incubated for 5 mins by CD spectra analysis. In a few lines: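 Ligand (1 mM stock) added in small aliquots to DDD hairpin (8.8 μM) in 10 mM Tris-HCl pH 5.0; mixed by inversion and incubated 5 min at 20 °C. CD recorded 215–350 nm in 0.5 nm steps as the average of three scans.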

The nature of assay [28]: Displacement of Ethidium bromide from G5C5 (5'-AAAGGGGG-CCCCCTTT-3') DNA (unknown origin)/EtBr complex assessed as decrease in initial absorbance of DNA by crystal violet staining based analysis.
For assay [29], the system named is Calf thymus DNA. Nature of the assay: Binding affinity to calf thymus DNA in Tris-HCl buffer at pH 7.0 assessed as minimal change in viscosity at 2 to 26 uM incubated for 30 mins by Ostwald viscometer analysis. The format is nucleic-acid assay. Conditions: Bos taurus, dose 2-26 µM. In a few lines: as §4
Assay [30] deals with Calf thymus DNA. Nature of the assay: Ratio of Kapp for displacement of ethidium bromide from calf thymus DNA/EtBr complex to Kapp for displacement of ethidium bromide from calf thymus DNA/EtBr in presence of netropsin. The format is nucleic-acid assay. Conditions: Bos taurus. Put shortly: as §5

Each structure is given as a SMILES string. Activity calls are given as the source filed them. The calls are words filed in the database; no cut-off is given here.

Turning to `CN(C)c1ccc(C(=C2C=CC(=[N+](C)C)C=C2)c2ccc(OCc3ccccc3COc3ccc(C(=C4C=CC(=[N+](C)C)C=C4)c4ccc(N(C)C)cc4)cc3)cc2)cc1`, the outcome in assay [1], in assay [3], in [4], in assay [10] and in [14] was Active. For the same compound, the C50 came out at 2.64 µM in [2]; 1 µM in [9]; 1.57 µM in assay [12]; 1.09 µM in assay [13]; 2.08 µM in assay [17]; 1.56 µM in [20]. The K in assay [5] is 1.3 10^5/M; in assay [8], 1.32 10^5/M; in [11], 5.06e+06 M⁻¹; in [16], 20.5 10^5/M; in assay [19] it was 20.5 10^5/M; in [21], 29.1 10^5/M. Moreover, in assay [6], the Activity result is “Dose-Dependent Effect”. Besides, the deltaH in [7] was -44.7 kcal/mol. For the same compound, in assay [15], the deltaS is -0.12 kcal/mol. Further, the shift in melting temperature (ΔTm) in [18] came out at 0.9 °C.
On to `Cc1cc(N(C)C)cc(C)c1C(=C1C=CC(=[N+](C)C)C=C1)c1ccc(N(C)C)cc1`, for which the result in [1], in [3], in [24], in assay [25], in assay [27] and in [10] was Active. The figures for the C50 in assay [22], in assay [23] and in assay [28] were 1.57 µM, 1.86 µM and 2.05 µM, respectively. Also, the K in assay [5] was 0.21 10^5/M; in [8], 1.06 10^5/M; in assay [11], 1.26e+06 M⁻¹; in [16], 14.6 10^5/M; in assay [19], 14.6 10^5/M; in assay [21], 0.19 10^5/M. For the same compound, the Ratio is > 8 in [26] and 1.3 in assay [30]. Moreover, in [7], the deltaH is 29.7 kcal/mol. Besides, the deltaS in assay [15] came out at 0.122 kcal/mol. In addition, in assay [29], the Activity result is “Dose-Dependent Effect”. Besides, in [18], the shift in melting temperature (ΔTm) was 2.8 °C.

By ΔTm is commonly meant the shift of the melting midpoint relative to a reference.
